# Source: PubChem BioAssay (several laboratories)
# An excerpt weighted towards active compounds, which were near 3.7% of everything screened.
# EBI2 block: antagonists of human EBI2 receptor; P32249; EBI2 beta-arrestin recruitment, luminescence, 7a,25-OHC stimulated; inhibition, % at 5 µM; actives 0.81% (n = 360,000); in the data active = inhibition above about 38%;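 also: enzyme fragment complementation signal reports receptor beta-arrestin coupling in cells; 0% = agonist plus DMSO wells and 100% = wells without agonist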
# MC4R antag cAMP: human MC4R antagonism in cAMP assay | MC4R-expressing cells, MTII-stimulated cAMP, LANCE TR-FRET | inhibition, % at 6.5 µM | P32245 | actives 0.48% (n = 360,000) | AID 540295;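 active = inhibition above its plate's cutoff, the mean of tested wells on that plate plus 3 SD, cut at about 29% in these data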;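 also: 0% = Melanotan II alone and 100% = Melanotan II plus saturating MCL0020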
# Target sequence (P32245 whole entry, looked up): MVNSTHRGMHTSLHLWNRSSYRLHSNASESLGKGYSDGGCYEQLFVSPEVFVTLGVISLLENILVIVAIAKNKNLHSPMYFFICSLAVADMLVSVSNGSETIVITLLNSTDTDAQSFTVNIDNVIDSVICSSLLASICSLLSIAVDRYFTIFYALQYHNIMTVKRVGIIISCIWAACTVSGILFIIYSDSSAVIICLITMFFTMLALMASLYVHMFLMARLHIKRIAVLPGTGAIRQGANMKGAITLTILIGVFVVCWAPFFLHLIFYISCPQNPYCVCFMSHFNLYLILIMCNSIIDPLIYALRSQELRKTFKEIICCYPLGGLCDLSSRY
#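 system = U2OS cells with stable human MC4R expression | also added = Melanotan II challenge after compound preincubation | dosing = one concentration, 6.5 µM nominal | incubation = compound 30 min, challenge 1 h, detection 1 h | measured by = TR-FRET with Eu-cAMP and labeled anti-cAMP, 671 nm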
# MC4R ag barr: activates human MC4R beta-arrestin recruitment; P32245; U2OS MC4R beta-arrestin complementation, luminescence; percent of melanotan II response, DMSO zero; activation, % at 8.9 µM; actives 0.98% (n = 360,000); AID 540308;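 active = activation above a per-plate cutoff, the mean activation of sample wells on that plate plus 3 SD, cut at about 8% in these data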
# Myeloid diff 2: myeloid differentiation induction | ER-HoxA9 myeloid progenitors, lysozyme-GFP differentiation, flow cytometry | calls only at 10 µM | actives 1% (n = 360,000);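 active = normalized GFP-positive differentiation at or above the plate's own cutoff, the solvent-only control mean plus 3 SD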;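 also: cells exposed to compound for four days before flow analysis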
# Exocytosis inh: blocks lytic granule exocytosis | TALL-104 LAMP-1 surface exposure, flow cytometry; cells stimulated with thapsigargin and PMA | AID 651702 | inhibition, % at 10 µM | actives 0.66% (n = 360,000);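 active = inhibition above about 55%, limit read from the data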
# Myeloid diff: compounds promoting myeloid differentiation. shares compounds with Myeloid diff 2. ER-HoxA9 myeloid progenitors, GFP/Mac1 double-positive flow. calls only. actives 2% (n = 2,300);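 active = share of green or green-and-red cells above 9 and 9% in run 1 or 4 and 3% in run 2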
# GFP autofluor: flagged as fluorescent in myeloid differentiation counter-screen. shares compounds with Myeloid diff 2. fluorescence response, % (test concentration not listed). AID 651707. ER-HoxA9 myeloid progenitors, no estrogen, GFP autofluorescence flow cytometry; vehicle wells 0%, positive control 100%. actives 7.4% (n = 2,300);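 active = over 5% cells positive for green fluorescent reporter, or over 2% positive for both it and APC stain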;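 also: range taken on the double positive population between DMSO and positive control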
# Numbers without * were called inactive; i = inactive; / = no result given; + = active, no number.
SMILES,EBI2 block,MC4R antag cAMP,MC4R ag barr,Myeloid diff 2,Exocytosis inh,Myeloid diff,GFP autofluor
CCC1(c2ccc(F)cc2)NC(=O)N(CC(=O)N2CCN(S(=O)(=O)c3ccc(C)cc3C)CC2)C1=O (stereo not given),-11.0,1.1,-0.1,+,-4.4,i,2.8
COc1cc(C(=O)NNC(=O)c2cc(-c3ccccc3)n[nH]2)cc(OC)c1C,6.2,3.6,0.3,i,1.2,i,0.7
Cc1nc(S(=O)(=O)Cc2ccccc2Cl)nc2c1CCC2,-9.5,25.2,-2.5,i,-2.0,/,/
Cc1nc(SCC(=O)NCc2ccco2)c2c(C)c(C)sc2n1,-6.9,9.8,-0.3,i,0.2,/,/
N=c1c2c(n(Cc3ccc(Cl)cc3)c3c1CCC3)CCC2,-6.5,1.3,-1.6,i,1.2,/,/
CCc1ccc(OC(=O)Cc2ccc(OC)c(S(=O)(=O)N3CCOCC3)c2)cc1,1.3,14.0,-0.5,i,-2.6,/,/
COC(=O)C1=C(C)Nc2nnnn2C1c1ccco1 (stereo not given),-1.1,19.0,-1.1,/,-0.6,i,0.3
CS(=O)(=O)Nc1cccc(NC(=O)C2Cc3c(-c4ccccc4)ccnc3O2)c1 (stereo not given),-34.8,-4.5,-0.7,+,-0.6,i,0.0
CCN(C(=O)CN1CCc2ccccc21)c1c(N)n(Cc2ccccc2)c(=O)[nH]c1=O,9.5,-5.1,-4.3,i,-3.2,i,0.2
CC(=O)N[C@@H](C)C(=O)OC(C)C(=O)Nc1cccc([N+](=O)[O-])c1 (stereo not given in full),3.6,2.4,-0.6,i,-3.9,/,/
O=C1C=CC(c2ccccc2)(c2ccccc2)CC1,5.7,-2.9,-0.4,i,-0.6,/,/
O=S(=O)(Nc1ccc(Cc2ccncc2)cc1)c1cccs1,2.5,13.1,-0.7,i,-1.7,/,/
COc1ccc(F)cc1S(=O)(=O)n1nnc2ccccc21,1.5,7.5,3.6,i,-1.4,i,0.0
CCCn1cc(S(=O)(=O)CC(=O)NC2CCCCC2)c2ccccc21,-2.1,1.8,0.2,/,3.7,i,0.0
CCOC(=O)[C@]12CCCC=C1N(Cc1ccccc1)C(=O)[C@H](CC(=O)NCCCN1CCCC1=O)C2,-4.7,/,/,i,-7.4,/,/
Cc1cc(NC(=O)C(C)Sc2nnc(NCc3ccco3)s2)no1 (stereo not given),1.1,4.0,0.1,+,-2.9,i,0.3
C#CC[N+]1(CC#Cc2cccc(C)c2)CCCCC1,-5.0,3.1,0.4,i,0.8,i,0.0
Cc1ccc2c(CN3CCC(C)CC3)cc(=O)oc2c1C,5.3,10.1,2.0,i,-0.7,/,/
CCc1ccc(C(=O)C(C)OC(=O)Cc2n[nH]c(=O)c3ccccc23)cc1 (stereo not given),3.2,-0.4,-4.4,+,-15.5,i,0.0
Cc1cc(Br)c(S(=O)(=O)n2nnc3ccccc32)cc1C,-2.0,16.6,-1.0,i,-1.6,i,3.5
CCCCn1c(=O)[nH]c2c(oc3ccccc32)c1=O,1.8,15.9,-0.2,+,-6.7,i,0.0
COc1cccc(-n2cnc3sc(C)cc3c2=O)c1,-4.2,2.7,-1.1,i,-2.8,/,/
O=C1C(=O)c2ccccc2C(O)=C1c1ccccc1F,6.9,-1.3,-3.9,i,3.2,/,/
Cc1cc(C)cc(NC(=O)CSc2nc3nc(C)cc(C)n3n2)c1,6.7,-3.9,-2.3,i,-2.8,/,/
CCN(CC)c1ccc(/C=C2\CCC(/C=N/NC(=O)c3ccc(=O)n(C)c3)=C2N2CCOCC2)cc1,24.8,18.4,-1.1,+,7.3,i,98.5*
SMILES,EBI2 block,MC4R antag cAMP,MC4R ag barr,Myeloid diff 2,Exocytosis inh,Myeloid diff,GFP autofluor
COc1cccc(NC(=O)N2CCCC2C(=O)NCc2ccc(Cl)cc2)c1 (stereo not given),8.7,26.6,2.2,i,-6.4,i,0.0
O=[N+]([O-])c1ccc(/C=[N+](\[O-])[C@@H]2CCCC[C@@H]2/[N+]([O-])=C/c2ccc([N+](=O)[O-])o2)o1,-6.1,4.1,-2.0,+,-3.9,i,0.0
CCC(C)/C(C)=N/NC(=O)c1ccc(CSc2nc3ccccc3s2)cc1 (stereo not given),-0.7,1.3,-1.8,i,-2.7,i,6.1*
O=[N+]([O-])c1ccccc1-c1ccc(C(=S)N2CCN(c3ccccc3)CC2)o1,-6.9,-2.5,-1.5,+,-4.7,i,0.4
CC(C)N1CCC1(C)C(=O)Nc1nccc2cccnc12 (stereo not given),-4.0,-0.7,-0.2,i,8.5,/,/
CCOC(=O)c1c2ccc(OCC(=O)NN)cc2n2ccccc12,-9.9,-4.3,0.8,i,4.6,/,/
N#Cc1nc(-c2cccs2)oc1NCc1ccco1,4.8,8.2,5.5,i,-0.6,i,0.5
S=C(Nc1ccc(Oc2ccccc2)cc1)NC1CCCCCC1,9.0,9.9,2.5,i,-0.6,/,/
O=S(=O)(NC1CCN(Cc2ccccc2)CC1)c1cccc2cccnc12,8.3,-7.8,1.1,i,-2.8,i,0.0
CCOC(=O)Cn1c2c(c(=N)c3ccccc31)CCC2,2.1,-2.2,1.0,+,0.7,i,0.0
COc1cc(CNc2ccc3[nH]c(=O)[nH]c3c2)ccc1OCc1ccc(F)cc1,-0.8,3.1,-0.4,i,18.3,i,0.3
Cc1cc2c(cc1C)N(CC(=O)N1CCCC1)C(=O)CC(c1ccccc1)=N2,10.2,10.4,1.0,i,-1.5,i,0.0
COC(=O)c1ccc(NC(=O)C(=O)N2CCN(C(=S)Nc3ccc(C)cc3)CC2)cc1,2.0,10.1,0.1,i,-2.6,i,0.3
CC(=O)c1c(Cl)nc2cccc3c2c1-c1ccccc1C3=O,1.8,8.1,0.4,i,11.8,i,0.0
COc1cccc2sc(N3CCN(C(=O)c4ccc([N+](=O)[O-])o4)CC3)nc12,4.4,-2.0,-1.7,+,0.7,i,0.0
Nc1nc(SCc2ccccn2)c2ncn(C3OC(CO)C(O)C3O)c2n1 (stereo not given),-0.5,1.6,-3.1,i,0.6,/,/
